Data: ChEMBL document CHEMBL1129929, “Analogues of methotrexate in rheumatoid arthritis. 1. Effects of 10-deazaaminopterin analogues on type II collagen-induced arthritis in mice” (J Med Chem, 1997)

Assays:
[1] = test system: Mus musculus; experiment: Incidence of disease(mouse type II collagen arthritis) was scored as the percentage of animals within each experimental group that exhibited joint or limb inflammation on day 23 at intraperitoneal dose of 18 mg/kg; type: functional
Method in brief: (§1)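 DBA/1 mice were immunized with bovine type II collagen (modified Courtenay method), with a collagen booster on day 21. Compounds were given ip starting 2 days before the first collagen challenge and every 2 days thereafter. Incidence was the percentage of animals per group with joint or limb inflammation, scored on days 23, 30, 37 and 44.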

[2] = test system: Mus musculus; experiment: Tested for antiinflammatory activity on mouse type II collagen arthritis as Paw swelling* of all animals in each group on day 44 at intraperitoneal dose of 18 mg/kg; type: functional
Method in brief: (§2)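 DBA/1 mice immunized with bovine type II collagen (Courtenay method, modified), antigen booster at day 21. Compounds given ip from 2 days before the first collagen challenge, then every 2 days. Hind paw dimensions (mm) measured for both limbs of all animals, expressed as mean ± SD. Eight mice per dose; untreated controls pooled from four experiments (48 animals).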

[3] = test system: Mus musculus; experiment: Tested for antiinflammatory activity on mouse type II collagen arthritis as Paw swelling* of all animals in each group on day 23 at intraperitoneal dose of 18 mg/kg; type: functional; method in brief: as §2
[4] = test system: Mus musculus; experiment: Tested for antiinflammatory activity on mouse type II collagen arthritis as Paw swelling* of all animals in each group on day 37 at intraperitoneal dose of 12 mg/kg; type: functional; method in brief: as §2
[5] = test system: Mus musculus; experiment: Tested for antiinflammatory activity on mouse type II collagen arthritis as Paw swelling* of all animals in each group on day 30 at intraperitoneal dose of 12 mg/kg; type: functional; method in brief: as §2
[6] = test system: Mus musculus; experiment: Incidence of disease(mouse type II collagen arthritis) was scored as the percentage of animals within each experimental group that exhibited joint or limb inflammation on day 37 at intraperitoneal of dose 18 mg/kg; type: functional; method in brief: as §1
[7] = test system: Mus musculus; experiment: Tested for antiinflammatory activity on mouse type II collagen arthritis as Paw swelling* of all animals in each group on day 44 at intraperitoneal dose of 12 mg/kg; type: functional; method in brief: as §2
[8] = test system: Mus musculus; experiment: Incidence of disease(mouse type II collagen arthritis) was scored as the percentage of animals within each experimental group that exhibited joint or limb inflammation on day 44 at intraperitoneal of dose 12 mg/kg; type: functional; method in brief: as §1
[9] = test system: Mus musculus; experiment: Tested for antiinflammatory activity on mouse type II collagen arthritis as Paw swelling* of all animals in each group on day 37 at intraperitoneal dose of 18 mg/kg; type: functional; method in brief: as §2
[10] = test system: Mus musculus; experiment: Incidence of disease(mouse type II collagen arthritis) was scored as the percentage of animals within each experimental group that exhibited joint or limb inflammation on day 30 at intraperitoneal of dose 12 mg/kg; type: functional; method in brief: as §1
[11] = test system: Mus musculus; experiment: Tested for antiinflammatory activity on mouse type II collagen arthritis as Paw swelling* of all animals in each group on 30 at intraperitoneal dose of 18 mg/kg; type: functional
Method in brief: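 DBA/1 mice were challenged with bovine type II collagen and boosted on day 21. Dosing was ip from 2 days before the initial challenge, then every 2 days, with eight animals per dose. Hind paw dimensions (mm) were measured for both limbs of all animals and given as mean ± SD. Untreated controls were pooled from four experiments (48 animals).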

[12] = test system: Mus musculus; experiment: Incidence of disease(mouse type II collagen arthritis) was scored as the percentage of animals within each experimental group that exhibited joint or limb inflammation on day 37 at intraperitoneal of dose 12 mg/kg; type: functional; method in brief: as §1
[13] = test system: Mus musculus; experiment: Incidence of disease(mouse type II collagen arthritis) was scored as the percentage of animals within each experimental group that exhibited joint or limb inflammation on day 44 at intraperitoneal of dose 18 mg/kg; type: functional; method in brief: as §1
[14] = test system: Mus musculus; experiment: Incidence of disease(mouse type II collagen arthritis) was scored as the percentage of animals within each experimental group that exhibited joint or limb inflammation on day 30 at intraperitoneal of dose 18 mg/kg; type: functional; method in brief: as §1
[15] = test system: Mus musculus; experiment: Tested for antiinflammatory activity on mouse type II collagen arthritis as Paw swelling* of all animals in each group on day 23 at intraperitoneal dose of 12 mg/kg; type: functional; method in brief: as §2
[16] = test system: Mus musculus; experiment: Incidence of disease(mouse type II collagen arthritis) was scored as the percentage of animals within each experimental group that exhibited joint or limb inflammation on day 23 at intraperitoneal dose of 12 mg/kg; type: functional; method in brief: as §1
[17] = test system: Mus musculus; experiment: Incidence of disease(mouse type II collagen arthritis) was scored as the percentage of animals within each experimental group that exhibited joint or limb inflammation on day 37 at intraperitoneal of dose 12 mg/kg (1 animal died); type: functional
Method in brief: (§3)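 DBA/1 mice immunised with bovine type II collagen, booster at day 21 (modified Courtenay model). Compound given intraperitoneally from 2 days before the first collagen challenge, then every 2 days. Incidence is the percentage of animals per group showing joint or limb inflammation, scored visually on days 23, 30, 37 and 44.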

[18] = test system: Mus musculus; experiment: Incidence of disease(mouse type II collagen arthritis) was scored as the percentage of animals within each experimental group that exhibited joint or limb inflammation on day 44 at intraperitoneal of dose 12 mg/kg; d means 3 animals died; type: functional, organism-based; set-up: dose 12 mg/kg; settings: at 12 mg/kg; method in brief: as §1
[19] = test system: Mus musculus; experiment: Tested for antiinflammatory activity on mouse type II collagen arthritis as Paw swelling* of all animals in each group on day 44 at intraperitoneal dose of 12 mg/kg; d means 3 animals died; type: functional, organism-based; set-up: dose 12 mg/kg; method in brief: as §2
[20] = test system: Mus musculus; experiment: Incidence of disease(mouse type II collagen arthritis) was scored as the percentage of animals within each experimental group that exhibited joint or limb inflammation on day 30 at intraperitoneal of dose 12 mg/kg (1 animal died); type: functional; method in brief: as §3
[21] = test system: Mus musculus; experiment: Incidence of disease(mouse type II collagen arthritis) was scored as the percentage of animals within each experimental group that exhibited joint or limb inflammation on day 23 at intraperitoneal dose of 12 mg/kg (1 animal died); type: functional; method in brief: as §3

Work on `CCC(Cc1cnc2nc(N)nc(N)c2n1)c1ccc(C(=O)N[C@@H](CCC(=O)O)C(=O)O)cc1` (some centres undefined) [EDATREXATE] yielded an Animals [1] of 12%, a Paw swelling [2] of 2.18 mm and a Paw swelling [3] of 2.18 mm. It also gave a Paw swelling [4] of 2.34 mm, a Paw swelling [5] of 2.28 mm and an Animals [6] of 12%. The Paw swelling [7] was 2.32 mm, the Animals [8] was 50% and the Paw swelling [9] was 2.19 mm. For the same molecule, the Animals [10] was 25%, the Paw swelling [11] was 2.24 mm and the Animals [12] was 38%. For the same molecule, the Animals [13] was 12%, the Animals [14] was 0% and the Paw swelling [15] was 2.26 mm. For the same molecule, the Animals [16] was 25%.
In the case of `Nc1nc(N)c2nc(CCc3ccc(C(=O)NC(CCC(=O)O)C(=O)O)nc3)cnc2n1` (centres undefined), the Animals [17] is reported as 0%, the Animals [18] is reported as “Three animals died” and the Paw swelling [4] is reported as 2.07 mm. For the same molecule, the Paw swelling [5] was 2.11 mm, the Paw swelling [19] was “Three animals died” and the Animals [20] was 0%. It also gave a Paw swelling [15] of 2.14 mm and an Animals [21] of 0%.
